According to ChEMBL document CHEMBL2311435, “Development of 18F-labeled picolinamide probes for PET imaging of malignant melanoma” (J Med Chem, 2013):

Tests used:
Intestine [1] = experiment: Biodistribution in intestine of C57BL/6 mouse xenografted with mouse B16F10 cells at 3.7 MBq, iv after 1 hr by gamma-scintillation counting analysis; format: ADME, organism-based, B16-F10; conditions: in vivo
In short: (§1)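 1.0 × 10^6 B16F10 cells in PBS injected subcutaneously into the right shoulder of C57BL/6 mice, grown to 0.5 cm (~10 day). Tail-vein injection of about 3.7 MBq (100 μCi) 18F probe in PBS (0.1 M, pH 7.4). Killed at 1.0 or 2.0 h p.i. (n = 4 per group). Tissues excised, weighed and gamma-counted; uptake expressed as %ID/g, mean ± SD.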

[2] = Drug uptake in tumor of C57BL/6 mouse xenografted with mouse B16F10 cells at 3.7 MBq, iv after 5 mins by PET imaging analysis; format: ADME, organism-based, Neoplasm, B16-F10; conditions: in vivo
In short: (§2)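 Dynamic small-animal PET in B16F10 tumor-bearing mice (n = 4) after tail-vein injection of ~3.7 MBq (100 μCi). Scanning began ~2.0 min post-injection and ran 35 min (6×20 s, 8×60 s, 10×150 s; 24 frames). ROI counts converted to %ID/g assuming 1 g/ml tissue density. No attenuation correction.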

Zone of skin [3] = experiment: Biodistribution in skin of C57BL/6 mouse xenografted with mouse B16F10 cells at 3.7 MBq, iv after 2 hrs by gamma-scintillation counting analysis; format: ADME, organism-based, B16-F10; conditions: in vivo; in short: as §1
Blood [4] = experiment: Biodistribution in blood of C57BL/6 mouse xenografted with mouse B16F10 cells at 3.7 MBq, iv after 2 hrs by gamma-scintillation counting analysis; format: ADME, organism-based, B16-F10; conditions: in vivo; in short: as §1
[5] = Drug uptake in tumor of C57BL/6 mouse xenografted with mouse B16F10 cells at 3.7 MBq, iv after 35 mins by PET imaging analysis; format: ADME, organism-based, Neoplasm, B16-F10; conditions: in vivo; in short: as §2
Bone = experiment: Biodistribution in bone of C57BL/6 mouse xenografted with mouse B16F10 cells at 3.7 MBq, iv after 2 hrs by gamma-scintillation counting analysis; format: ADME, organism-based, Bone element, B16-F10; conditions: in vivo; in short: as §1
Intestine [6] = experiment: Biodistribution in intestine of C57BL/6 mouse xenografted with mouse B16F10 cells at 3.7 MBq, iv after 2 hrs by gamma-scintillation counting analysis; format: ADME, organism-based, B16-F10; conditions: in vivo; in short: as §1
[7] = Drug uptake in tumor of C57BL/6 mouse xenografted with mouse B16F10 cells at 3.7 MBq, iv after 2 hrs by PET imaging analysis; format: ADME, organism-based, Neoplasm, B16-F10; conditions: in vivo
In short: (§3)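 Static small-animal PET at 0.5, 1 and 2 h after tail-vein injection of ~3.7 MBq (100 μCi) into B16F10-bearing C57BL/6 mice (n = 4 per probe). Isoflurane anesthesia, 5% induction and 2% maintenance in O2. Decay-corrected images. ROI-derived %ID/g assumes 1 g/ml density, without attenuation correction. Mean ± SD.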

Kidney = experiment: Drug uptake in kidney of C57BL/6 mouse xenografted with mouse B16F10 cells at 3.7 MBq, iv after 35 mins by PET imaging analysis; format: ADME, organism-based, B16-F10; conditions: in vivo; in short: as §2
Nucleic Acid [8] = experiment: Ratio of drug uptake in tumor to muscle of C57BL/6 mouse xenografted with mouse B16F10 cells at 3.7 MBq, iv after 1 hr by gamma-scintillation counting analysis; format: ADME, organism-based, B16-F10; conditions: in vivo
In short: (§4)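 Same subcutaneous B16F10 model and tail-vein dose of about 3.7 MBq (100 μCi), n = 4 per group. Dissection at 1 or 2 h p.i. Gamma-counter %ID/g of tumor divided by that of blood, lung, liver or muscle, given as mean ± SD.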

Mus musculus [9] = experiment: Biodistribution in tumor of C57BL/6 mouse xenografted with mouse B16F10 cells at 3.7 MBq, iv after 2 hrs by gamma-scintillation counting analysis; format: ADME, organism-based, Neoplasm, B16-F10; conditions: in vivo; in short: as §1
[10] = Drug uptake in tumor of C57BL/6 mouse xenografted with mouse B16F10 cells at 3.7 MBq, iv after 0.5 hrs by PET imaging analysis; format: ADME, organism-based, Neoplasm, B16-F10; conditions: in vivo; in short: as §3
Spleen [11] = experiment: Biodistribution in spleen of C57BL/6 mouse xenografted with mouse B16F10 cells at 3.7 MBq, iv after 2 hrs by gamma-scintillation counting analysis; format: ADME, organism-based, B16-F10; conditions: in vivo; in short: as §1
Nucleic Acid [12] = experiment: Ratio of drug uptake in tumor to blood of C57BL/6 mouse xenografted with mouse B16F10 cells at 3.7 MBq, iv after 2 hrs by gamma-scintillation counting analysis; format: ADME, organism-based, B16-F10; conditions: tumour; in short: as §4
Spleen [13] = experiment: Biodistribution in spleen of C57BL/6 mouse xenografted with mouse B16F10 cells at 3.7 MBq, iv after 1 hr by gamma-scintillation counting analysis; format: ADME, organism-based, B16-F10; conditions: in vivo; in short: as §1
Stomach = experiment: Biodistribution in stomach of C57BL/6 mouse xenografted with mouse B16F10 cells at 3.7 MBq, iv after 1 hr by gamma-scintillation counting analysis; format: ADME, organism-based, B16-F10; conditions: in vivo; in short: as §1
Heart [14] = experiment: Biodistribution in heart of C57BL/6 mouse xenografted with mouse B16F10 cells at 3.7 MBq, iv after 1 hr by gamma-scintillation counting analysis; format: ADME, organism-based, B16-F10; conditions: in vivo; in short: as §1
Mus musculus [15] = experiment: Biodistribution in lungs of C57BL/6 mouse xenografted with mouse B16F10 cells at 3.7 MBq, iv after 1 hr by gamma-scintillation counting analysis; format: ADME, organism-based, Lung, B16-F10; conditions: in vivo; in short: as §1
Heart [16] = experiment: Biodistribution in heart of C57BL/6 mouse xenografted with mouse B16F10 cells at 3.7 MBq, iv after 2 hrs by gamma-scintillation counting analysis; format: ADME, organism-based, B16-F10; conditions: in vivo; in short: as §1
Mus musculus [17] = experiment: Biodistribution in tumor of C57BL/6 mouse xenografted with mouse B16F10 cells at 3.7 MBq, iv after 1 hr by gamma-scintillation counting analysis; format: ADME, organism-based, Neoplasm, B16-F10; conditions: in vivo; in short: as §1
Nucleic Acid [18] = experiment: Ratio of drug uptake in tumor to liver of C57BL/6 mouse xenografted with mouse B16F10 cells at 3.7 MBq, iv after 2 hrs by gamma-scintillation counting analysis; format: ADME, organism-based, B16-F10; conditions: in vivo; in short: as §4
Mus musculus [19] = experiment: Biodistribution in eye of C57BL/6 mouse xenografted with mouse B16F10 cells at 3.7 MBq, iv after 1 hr by gamma-scintillation counting analysis; format: ADME, organism-based, B16-F10; conditions: in vivo; in short: as §1
Blood [20] = experiment: Biodistribution in blood of C57BL/6 mouse xenografted with mouse B16F10 cells at 3.7 MBq, iv after 1 hr by gamma-scintillation counting analysis; format: ADME, organism-based, B16-F10; conditions: in vivo; in short: as §1
Liver [21] = experiment: Biodistribution in liver of C57BL/6 mouse xenografted with mouse B16F10 cells at 3.7 MBq, iv after 1 hr by gamma-scintillation counting analysis; format: ADME, organism-based, B16-F10; conditions: in vivo; in short: as §1
Muscle tissue [22] = experiment: Biodistribution in muscle of C57BL/6 mouse xenografted with mouse B16F10 cells at 3.7 MBq, iv after 2 hrs by gamma-scintillation counting analysis; format: ADME, organism-based, B16-F10; conditions: in vivo; in short: as §1
Muscle tissue [23] = experiment: Biodistribution in muscle of C57BL/6 mouse xenografted with mouse B16F10 cells at 3.7 MBq, iv after 1 hr by gamma-scintillation counting analysis; format: ADME, organism-based, B16-F10; conditions: in vivo; in short: as §1
Brain = experiment: Biodistribution in brain of C57BL/6 mouse xenografted with mouse B16F10 cells at 3.7 MBq, iv after 2 hrs by gamma-scintillation counting analysis; format: ADME, organism-based, B16-F10; conditions: in vivo; in short: as §1
Liver [24] = experiment: Biodistribution in liver of C57BL/6 mouse xenografted with mouse B16F10 cells at 3.7 MBq, iv after 2 hrs by gamma-scintillation counting analysis; format: ADME, organism-based, B16-F10; conditions: in vivo; in short: as §1
Zone of skin [25] = experiment: Biodistribution in skin of C57BL/6 mouse xenografted with mouse B16F10 cells at 3.7 MBq, iv after 1 hr by gamma-scintillation counting analysis; format: ADME, organism-based, B16-F10; conditions: in vivo; in short: as §1
Nucleic Acid [26] = experiment: Ratio of drug uptake in tumor to liver of C57BL/6 mouse xenografted with mouse B16F10 cells at 3.7 MBq, iv after 1 hr by gamma-scintillation counting analysis; format: ADME, organism-based, B16-F10; conditions: in vivo; in short: as §4
Pancreas = experiment: Biodistribution in pancreas of C57BL/6 mouse xenografted with mouse B16F10 cells at 3.7 MBq, iv after 1 hr by gamma-scintillation counting analysis; format: ADME, organism-based, B16-F10; conditions: in vivo; in short: as §1

Drug uptake (Intestine [1]): 2.01 % ID/g | Drug uptake [2]: 5.28 % ID/g | Drug uptake (Zone of skin [3]): 0.68 % ID/g | Drug uptake (Blood [4]): 0.19 % ID/g | Drug uptake [5]: 10.52 % ID/g | Drug uptake (Bone): 1.72 % ID/g | Drug uptake (Intestine [6]): 0.88 % ID/g | Drug uptake [7]: 16.87 % ID/g | Drug uptake (Kidney): 9.44 % ID/g | Ratio (Nucleic Acid [8]): 13.84 | Drug uptake (Mus musculus [9]): 16.97 % ID/g | Drug uptake [10]: 12.74 % ID/g | Drug uptake (Spleen [11]): 1.13 % ID/g | Ratio (Nucleic Acid [12]): 88.25 | Drug uptake (Spleen [13]): 1.78 % ID/g | Drug uptake (Stomach): 4.26 % ID/g | Drug uptake (Heart [14]): 1.17 % ID/g | Drug uptake (Mus musculus [15]): 1.58 % ID/g | Drug uptake (Heart [16]): 0.59 % ID/g | Drug uptake (Mus musculus [17]): 15.2 % ID/g | Ratio (Nucleic Acid [18]): 5.14 | Drug uptake (Mus musculus [19]): 37.47 % ID/g | Drug uptake (Blood [20]): 0.42 % ID/g | Drug uptake (Liver [21]): 4.71 % ID/g | Drug uptake (Muscle tissue [22]): 0.41 % ID/g | Drug uptake (Muscle tissue [23]): 1.16 % ID/g | Drug uptake (Brain): 0.42 % ID/g | Drug uptake (Liver [24]): 3.32 % ID/g | Drug uptake (Zone of skin [25]): 1.3 % ID/g | Ratio (Nucleic Acid [26]): 3.79 | Drug uptake (Pancreas): 1.61 % ID/g
SMILES: CCN(CC)CCNC(=O)c1ccc([18F])cn1
